PG9 binder: PG9 antibody binding by small molecule; TR-FRET gp120-PG9 antibody binding; inhibition, % at 6.7 µM; actives 0.43% (n = 360,000); in the data active = inhibition above about 8.5%
Rev-erbA mod: Rev-erb alpha (human) modulation; activity, % at 10 µM; P20393; AID 1259318; actives 0.79% (n = 370,000); Rev-erbα–FITC-DNA binding, fluorescence polarization, 90 min;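 active = activity above about 14%, limit read from the data; passing the limit was not always enough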
Target sequence (P20393 whole entry, looked up): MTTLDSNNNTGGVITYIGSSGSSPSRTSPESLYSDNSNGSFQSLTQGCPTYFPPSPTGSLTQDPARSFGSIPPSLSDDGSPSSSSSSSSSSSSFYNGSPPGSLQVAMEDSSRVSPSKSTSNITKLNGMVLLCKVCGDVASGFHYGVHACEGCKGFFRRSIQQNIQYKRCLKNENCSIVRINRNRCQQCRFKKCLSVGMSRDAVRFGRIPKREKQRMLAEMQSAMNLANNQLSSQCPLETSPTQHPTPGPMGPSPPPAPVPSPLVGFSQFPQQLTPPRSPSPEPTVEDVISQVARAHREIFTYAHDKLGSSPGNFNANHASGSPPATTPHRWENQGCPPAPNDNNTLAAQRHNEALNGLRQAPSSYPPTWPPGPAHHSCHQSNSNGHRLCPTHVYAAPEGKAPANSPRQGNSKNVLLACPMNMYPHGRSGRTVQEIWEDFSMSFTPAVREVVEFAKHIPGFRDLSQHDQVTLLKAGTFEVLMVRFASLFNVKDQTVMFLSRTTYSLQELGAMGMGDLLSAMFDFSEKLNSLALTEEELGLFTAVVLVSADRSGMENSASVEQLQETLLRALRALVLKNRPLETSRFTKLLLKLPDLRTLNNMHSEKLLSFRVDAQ
MC4R ag barr: activates human MC4R beta-arrestin recruitment; P32245; U2OS MC4R beta-arrestin complementation, luminescence; percent of melanotan II response, DMSO zero; activation, % at 8.9 µM; actives 0.98% (n = 360,000); AID 540308;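 active = activation above a per-plate cutoff, the mean activation of sample wells on that plate plus 3 SD, cut at about 8% in these data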
NTR1 ag: activates human neurotensin receptor 1 | P30989 | NTR1-U2OS beta-arrestin-GFP spot imaging, agonist mode | activation, % at 20 µM | actives 0.17% (n = 330,000);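 active = activation at or above 40% of the spot to cytoplasm intensity ratio, with at least 20 cells analyzed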
MC4R antag cAMP: human MC4R antagonism in cAMP assay; MC4R-expressing cells, MTII-stimulated cAMP, LANCE TR-FRET; inhibition, % at 6.5 µM; actives 0.48% (n = 360,000);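 active = inhibition above its plate's cutoff, the mean of tested wells on that plate plus 3 SD, cut at about 29% in these data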
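Material: human MC4R-expressing U2OS cells. Probe or stimulus: Melanotan II challenge. Dosing: 6.5 µM single dose. Times: 30-min compound, 1-h challenge, 1-h detection, room temperature. Technique: TR-FRET with Eu-cAMP and labeled anti-cAMP, 671 nm. Replication: singlicate.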
PG9 binder conf: PG9 antibody binding, confirmed; shares compounds with PG9 binder; TR-FRET PG9 antibody binding, biochemical; AID 651571; inhibition, % at 6.7 µM; actives 90% (n = 1,500); in the data active = inhibition above about 9%
PGV04 counter: binds control antibody PGV04 in PG9 binder counter-screen | actives 95% (n = 1,500) | TR-FRET PGV04 antibody-gp120 binding, biochemical | inhibition, % at 6.7 µM | AID 651604 | shares compounds with PG9 binder; in the data active = inhibition above about 9.5%
PG9 binder DR: small molecules binding HIV-1 gp120 antibody PG9; shares compounds with PG9 binder; 95 tested, under 10 active; IC50, µM; TR-FRET PG9 antibody-gp120 binding inhibition; in the data active = IC50 below about 10 µM
PGV04 binding DR: counter-screen for PG9 binders: binding to control antibody PGV04; IC50, µM; shares compounds with PG9 binder; TR-FRET binding to control antibody PGV04; actives 20% (n = 95)
PG126 binding DR: binds control antibody PG126 in PG9 counter-screen | TR-FRET binding to antibody PG126, counterscreen | actives 20% (n = 95) | IC50, µM | shares compounds with PG9 binder
Rev-erbA confirm: confirmation of modulators of human Rev-erb alpha DNA binding | AID 1259319 | shares compounds with Rev-erbA mod | actives 61% (n = 3,000) | activation, % at 25 µM | Rev-erb alpha FITC-DNA binding, fluorescence polarization, 90 min;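 active = activation at or above a set limit, or at least 3 SD above the negative control mean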
RORg counter: affects RORgamma DNA binding in a Rev-erb alpha counter-screen. shares compounds with Rev-erbA mod. purified RORgamma protein-FITC-DNA binding, fluorescence polarization. IC50, µM. actives 8% (n = 910);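 active = Compounds whose fitted half-maximal concentration for disrupting protein-DNA binding is below 10 micromolar; the record names Rev-erb in its text, so the target is in doubt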
Numbers stand for hits; 0 = inactive; - = no result shown; + = active, no number. Hits are enriched below; roughly 2.5% of the tested compounds scored in any of these assays. Cut-off read from the data, not from the text of the source, unless noted: active = IC50 below about 9 µM; inactive = the rest.

SMILES	PG9 binder	Rev-erbA mod	MC4R ag barr	NTR1 ag	MC4R antag cAMP	PG9 binder conf	PGV04 counter	Rev-erbA confirm	others
Cc1cc(C)nc(SCc2nnc(SCC(=O)Nc3nc(-c4ccccc4)cs3)n2-c2ccccc2)n1	0	0	0	0	0	-	-	-
CC(=O)c1sc(NC(=O)COc2ccc(Br)cc2)nc1C	18	43	0	0	0	21	60	49	RORg counter=0
Cc1nc(NC(=O)C2CC2)sc1C(=O)Nc1ccc(Br)cc1	14	38	0	0	0	14	15	27
COc1ccc(-c2cnc3c(NC(C)=O)cc(-c4ccc(C(=O)NC5CC5)cc4)cn23)cc1OC	0	0	0	-	0	-	-	-
COc1ccc2c(COC(=O)c3n[nH]c4ccccc34)cc(=O)oc2c1	62	59	0	0	0	53	57	34	RORg counter=0
COc1ccc(OC)c(Nc2nc(-c3ccccc3O)nc3ccccc23)c1	50	327	0	0	0	51	75	224	RORg counter=0
COc1ccccc1-c1nnc(Nc2nc3c(OC)cccc3s2)o1	11	47	0	0	0	23	26	78
Cc1cc(O)cc(=O)n1-c1cccc([N+](=O)[O-])c1	0	0	-	-	-	-	-	-
COc1ccc(-c2cc(NC(=O)Cc3c[nH]c4ccccc34)ccc2Nc2cccnc2)cc1F	0	0	-	-	-	-	-	-
O=C(Nc1ccc(F)cc1)OC1CC2CC1[C@H]1CCCCN1[C@H]2Cc1ccccc1 (stereo partly drawn)	-	0	-	-	-	-	-	-
Cc1ccc(CN2CC=CS2(=O)=O)cc1	0	0	-	-	-	-	-	-
C=CCN1C(=O)/C(=C2/Sc3ccc(OC)cc3N2C)SC1=Nc1cccc(O)c1	11	16	0	0	0	41	59	0
Cc1nc(SCC(=O)Nc2ccc(F)cc2)c2oc3ccccc3c2n1	45	220	0	0	0	78	85	233	RORg counter=0
CCCCOCCCNC(=O)C[C@H]1C[C@@]2(C(=O)OCC)CCCC3=C2N(CCC3)C1=O	-	0	-	-	-	-	-	-
COc1ccc(C2=NC(C)(C)Cc3cc(OC)c(OC)cc32)cc1	0	0	0	0	0	-	-	-
COC[C@@H](OC(C)=O)[C@H]1OCc2ccccc2[C@@H]1/C=C/c1ccccc1	-	0	-	-	-	-	-	-
CS(=O)(=O)c1ccc2nc(NC(=O)c3ccc(Cl)cc3)sc2c1	58	38	0	0	0	51	65	0
CCc1cc(-c2[nH]ncc2-c2nc3ccccc3n2C)c(O)cc1O	0	0	0	0	0	-	-	-
Cc1nc(SCC(=O)NCCc2ccccc2)c2oc3ccccc3c2n1	26	+	0	0	0	88	74	+	PG9 binder DR=3.4;PGV04 binding DR=2.4;PG126 binding DR=2.3;RORg counter=0
Nc1[nH]c(C(=O)c2ccccc2)c(-c2ccc(O)cc2)c1C(=O)NCCc1c[nH]c2ccccc12	-	0	-	-	-	-	-	-
COc1ccc(-c2nn(C)c3sc(C(=O)NCc4ccco4)cc23)cc1OC	10	58	0	0	0	13	18	52	RORg counter=0
O=C(CCCn1c(=O)c2cccn2c2cccnc21)NCc1cccc(Br)c1	23	45	0	0	0	31	41	19
Cc1cc(NC(=O)c2cc(-c3ccccn3)nc3ccc(Br)cc23)no1	21	18	0	0	0	32	67	22
COC(=O)[C@@]12CCCCC3=C1N(CCC3)C(=O)[C@H]2CC(=O)NCCC(C)C	-	0	-	-	-	-	-	-
Cc1ccccc1OCCC(=O)Nc1ccc2c(C)cc(=O)oc2c1	10	23	0	0	0	15	38	0
SMILES	PG9 binder	Rev-erbA mod	MC4R ag barr	NTR1 ag	MC4R antag cAMP	PG9 binder conf	PGV04 counter	Rev-erbA confirm	others
Cc1cc(NCCCOC(C)C)n2c(nc3ccccc32)c1C#N	11	44	0	0	0	22	33	0
NS(=O)(=O)c1ccc(CCNC(=O)c2cc(-c3ccccn3)nc3ccc(Br)cc23)cc1	17	34	0	0	0	31	63	30	RORg counter=0
COc1cccc(CNC(=O)Cn2c(=O)c3cccn3c3ccccc32)c1	19	19	0	0	0	24	44	0
CCCCN(C)C(=O)CSc1nnc(-c2cc(OC)c(OC)c(OC)c2)o1	-	0	-	-	-	-	-	-
CCn1c(-c2ccccc2)c(C(=O)CCl)c2ccccc21	0	0	0	0	0	-	-	-
CC(C)(C)C(=O)OC12CCCN(C1)/C(=C/c1ccc(C#N)cc1)C2 (stereo not drawn)	-	0	-	-	-	-	-	-
Clc1ccc(-c2cnc(Oc3ccccc3)nc2)cc1	0	0	0	0	0	-	-	-
O=C(CSc1ncccc1-c1nc2ccccc2[nH]1)N1CCc2ccccc21	14	28	0	0	0	21	33	25
COc1ccc(C(=O)Nc2nc3ccc(S(C)(=O)=O)cc3s2)cc1	46	27	0	0	0	41	58	0
CCCn1c(=NC(=O)CCS(=O)(=O)c2ccccc2)sc2cc(S(N)(=O)=O)ccc21	0	0	0	0	0	-	-	-
CCc1nnn2c1Cn1c3ccccc3c(=O)n1[C@@H](C)C2	-	0	-	-	-	-	-	-
N#CCC[C@H]1CC[C@]2(CCCN(C(=O)c3ccccc3)C2)O1	-	0	-	-	-	-	-	-
N#CN1CCC(NS(=O)(=O)c2cccc(C(F)(F)F)c2)CC1	-	0	-	-	-	-	-	-
COc1cc(OC)cc(-c2nc(-c3cc4cc(C)ccc4nc3OC)no2)c1	0	0	0	-	0	-	-	-
O=C(c1ccc(F)cc1Cl)N1CCCC(c2nc(-c3cccs3)no2)C1 (stereo not drawn)	-	0	-	-	-	-	-	-
Cc1ccc2nc(-c3cc(-c4ccccc4)no3)cn2c1	23	37	0	0	0	29	28	19	PG9 binder DR=0;PGV04 binding DR=0;PG126 binding DR=0
Cc1nc(SCC(=O)Nc2ccccc2)c2oc3ccccc3c2n1	95	781	0	0	0	96	99	666	RORg counter=0
CCN(CC)C(=O)CC[C@H]1CC[C@]2(CCCN(Cc3ccc(OC)cc3)C2)O1	-	0	-	-	-	-	-	-

Screening results deposited in PubChem by several laboratories.
